# ChEMBL document CHEMBL1687827, “Profiling the Aspergillus fumigatus proteome in response to caspofungin” (2011)
# Activity calls are given as the source filed them. The rule behind the calls is not given here.
# Assays:
# Aspergillus fumigatus [1] = experiment: Induction of change in hypothetical protein locus AFUA_8G07100 level in iTRAQ-116 labelled secreted fraction of drug-susceptible Aspergillus fumigatus KU80 delta-akuB at 0.12 ug/ml after 48 hrs in YPD medium by MS (MS/MS) analysis relative to control; type: functional
# Method in brief: (§1)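 Conidia (1 × 10⁵/ml) grown in YPD, 37°C, 225 rpm, ± 0.12 μg/ml caspofungin; filtrate taken as secreted fraction, French-press lysate 5,000 × g pellet as cell wall/plasma membrane. Trypsin digests 8-plex iTRAQ-labelled (drug-free channels as references), pooled, 2D-chromatography, MS/MS. Median-normalized; protein ratio = median of unique-peptide ratios, log2 normalized.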
# Aspergillus fumigatus [2] = experiment: Induction of change in conserved hypothetical gene expression in drug-susceptible Aspergillus fumigatus KU80 delta-akuB at 0.12 ug/ml after 24 hrs in YPD medium by microarray analysis relative to control; type: functional
# Method in brief: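 Mycelia grown in YPD ± 0.12 μg/ml caspofungin (1 × 10⁵ conidia/ml, 37°C, shaking) and harvested at 24 or 48 h. Total RNA extracted, DNase-treated and quality-checked; 2 μg labelled per TIGR SOP M007 and hybridized to whole-genome arrays. Three independent experiments with dye flip (6 replicates); drug vs untreated fold change.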
# Aspergillus fumigatus [3] = experiment: Induction of change in SUN domain protein (Uth1), putative protein level in iTRAQ-118 labelled cell wall fraction of drug-resistant Aspergillus fumigatus EMFR-S678P at 0.12 ug/ml after 24 hrs in YPD medium by MS (MS/MS) analysis relative to control; type: functional
# Method in brief: (§2)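 Conidia at 1 × 10⁵/ml were grown at 37°C, shaking at 225 rpm, in YPD with or without 0.12 μg/ml caspofungin for 24 or 48 h. The culture filtrate was kept as the secreted fraction. Mycelia were lysed by French press in HEPES/glycerol/EDTA/PMSF/DTT buffer, and the 5,000 × g pellet was washed to give CW/PM. Proteins were reduced, alkylated and trypsin-digested at 37°C overnight, then iTRAQ-labelled and run by 2D LC-MS/MS. Ratios are the median of unique-peptide ratios, median-normalized, versus the no-drug control.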
# Aspergillus fumigatus [4] = experiment: Induction of change in 4-hydroxyphenylpyruvate dioxygenase, putative protein level in iTRAQ-116 labelled secreted fraction of drug-susceptible Aspergillus fumigatus KU80 delta-akuB at 0.12 ug/ml after 48 hrs in YPD medium by MS (MS/MS) analysis relative to control; type: functional
# Method in brief: (§3)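 Conidia at 1 × 10⁵/ml grown shaking at 37°C in YPD with or without 0.12 μg/ml caspofungin; mycelia filtered at 24 or 48 h. Secreted fraction taken from the filtrate; cell wall/plasma membrane pellet recovered after French-press lysis and a 5,000 × g spin. Proteins trypsin-digested and iTRAQ-labelled, drug vs no-drug channels at each time, then 2D LC-MS/MS. Protein ratio is the median of ratios from uniquely assigned peptides after median normalization.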
# Aspergillus fumigatus [5] = experiment: Induction of change in ribosomal protein L14 protein level in iTRAQ114 labelled secreted fraction of drug-susceptible Aspergillus fumigatus KU80 delta-akuB at 0.12 ug/ml after 24 hrs in YPD medium by MS (MS/MS) analysis relative to control; type: functional; method in brief: as §1
# Aspergillus fumigatus [6] = experiment: Induction of change in aconitate hydratase, mitochondrial protein level in iTRAQ-116 labelled secreted fraction of drug-susceptible Aspergillus fumigatus KU80 delta-akuB at 0.12 ug/ml after 48 hrs in YPD medium by MS (MS/MS) analysis relative to control; type: functional; method in brief: as §3
# Aspergillus fumigatus [7] = experiment: Induction of change in 60S ribosomal protein P0 protein level in iTRAQ114 labelled cell wall fraction of drug-susceptible Aspergillus fumigatus KU80 delta-akuB at 0.12 ug/ml after 24 hrs in YPD medium by MS (MS/MS) analysis relative to control; type: functional; method in brief: as §3
# Aspergillus fumigatus [8] = experiment: Induction of change in ribosomal protein L27a gene expression in drug-susceptible Aspergillus fumigatus KU80 delta-akuB at 0.12 ug/ml after 24 hrs in YPD medium by microarray analysis relative to control; type: functional
# Method in brief: (§4)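 Mycelia grown from 1 × 10⁵ conidia/ml in YPD at 37°C, 225 rpm, with or without 0.12 μg/ml caspofungin. Total RNA extracted, DNase-treated; 2 μg labelled per TIGR SOP M007 for whole-genome array hybridization. Three independent experiments with dye flip (6 replicates); >2-fold change deemed significant.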
# Aspergillus fumigatus [9] = experiment: Induction of change in 60S ribosomal protein L27e protein level in iTRAQ-118 labelled cell wall fraction of drug-susceptible Aspergillus fumigatus KU80 delta-akuB at 0.12 ug/ml after 24 hrs in YPD medium by MS (MS/MS) analysis relative to control; type: functional; method in brief: as §3
# Aspergillus fumigatus [10] = experiment: Induction of change in citrate synthase, eukaryotic protein level in iTRAQ-116 labelled secreted fraction of drug-susceptible Aspergillus fumigatus KU80 delta-akuB at 0.12 ug/ml after 48 hrs in YPD medium by MS (MS/MS) analysis relative to control; type: functional; method in brief: as §3
# Aspergillus fumigatus [11] = experiment: Induction of change in large subunit ribosomal protein L3 gene expression in drug-susceptible Aspergillus fumigatus KU80 delta-akuB at 0.12 ug/ml after 24 hrs in YPD medium by microarray analysis relative to control; type: functional; method in brief: as §4
# Aspergillus fumigatus [12] = experiment: Induction of change in phosphoglycerate kinase PgkA, putative protein level in iTRAQ-118 labelled cell wall fraction of drug-resistant Aspergillus fumigatus EMFR-S678P at 0.12 ug/ml after 24 hrs in YPD medium by MS (MS/MS) analysis relative to control; type: functional; method in brief: as §2
# Aspergillus fumigatus [13] = experiment: Induction of change in molecular chaperone and allergen Mod-E/Hsp90/Hsp1 protein level in iTRAQ-116 labelled secreted fraction of drug-resistant Aspergillus fumigatus EMFR-S678P at 0.12 ug/ml after 48 hrs in YPD medium by MS (MS/MS) analysis relative to control; type: functional; method in brief: as §2
# Aspergillus fumigatus [14] = experiment: Induction of change in ribosomal protein S9 protein level in iTRAQ114 labelled secreted fraction of drug-susceptible Aspergillus fumigatus KU80 delta-akuB at 0.12 ug/ml after 24 hrs in YPD medium by MS (MS/MS) analysis relative to control; type: functional; method in brief: as §1
# Aspergillus fumigatus [15] = experiment: Induction of change in mitochondrial hypoxia responsive domain protein level in iTRAQ-118 labelled cell wall fraction of drug-resistant Aspergillus fumigatus EMFR-S678P at 0.12 ug/ml after 48 hrs in YPD medium by MS (MS/MS) analysis relative to control; type: functional; method in brief: as §2
# Aspergillus fumigatus [16] = experiment: Antifungal activity against drug-resistant Aspergillus fumigatus EMFR-S678P assessed as reduction in colony size at 0.12 ug/ml; type: functional, organism-based
# Aspergillus fumigatus [17] = experiment: Induction of change in cell wall protein PhiA protein level in iTRAQ-116 labelled secreted fraction of drug-resistant Aspergillus fumigatus EMFR-S678P at 0.12 ug/ml after 48 hrs in YPD medium by MS (MS/MS) analysis relative to control; type: functional, organism-based; method in brief: as §2
# Aspergillus fumigatus [18] = experiment: Induction of change in plasma membrane H -ATPase protein level in iTRAQ-116 labelled secreted fraction of drug-susceptible Aspergillus fumigatus KU80 delta-akuB at 0.12 ug/ml after 48 hrs in YPD medium by MS (MS/MS) analysis relative to control; type: functional; method in brief: as §1
compound,measurement,setting,value
CC[C@H](C)C[C@H](C)CCCCCCCCC(=O)N[C@H]1C[C@@H](O)[C@@H](NCCN)NC(=O)[C@@H]2[C@@H](O)CCN2C(=O)[C@H]([C@H](O)CCN)NC(=O)[C@H]([C@H](O)[C@@H](O)c2ccc(O)cc2)NC(=O)[C@@H]2C[C@@H](O)CN2C(=O)[C@H]([C@@H](C)O)NC1=O [CASPOFUNGIN],fold change (FC),Aspergillus fumigatus [1],2.1
same,fold change (FC),Aspergillus fumigatus [2],15.2
same,fold change (FC),Aspergillus fumigatus [3],1.07
same,fold change (FC),Aspergillus fumigatus [4],>-16
same,fold change (FC),Aspergillus fumigatus [5],-1.1
same,fold change (FC),Aspergillus fumigatus [6],1.2
same,fold change (FC),Aspergillus fumigatus [7],2.1
same,fold change (FC),Aspergillus fumigatus [8],3.6
same,fold change (FC),Aspergillus fumigatus [9],2.6
same,fold change (FC),Aspergillus fumigatus [10],-1.6
same,fold change (FC),Aspergillus fumigatus [11],3.5
same,fold change (FC),Aspergillus fumigatus [12],-1.15
same,fold change (FC),Aspergillus fumigatus [13],-1.07
same,fold change (FC),Aspergillus fumigatus [14],1.1
same,fold change (FC),Aspergillus fumigatus [15],1.07
same,Activity,Aspergillus fumigatus [16],Active
same,Activity,Aspergillus fumigatus [17],inactive
same,fold change (FC),Aspergillus fumigatus [18],-1.7
